Laboratory results: ChEMBL document CHEMBL3259717, “Synthetic calanolides with bactericidal activity against replicating and nonreplicating Mycobacterium tuberculosis” (J Med Chem, 2014)
Values after ≈ are worked out from the molar mass of the structure shown.

Columns and labels:
[1] = system: Mycobacterium tuberculosis; assay: Antibacterial activity against replicating form of wild type Mycobacterium tuberculosis H37Rv assessed as growth inhibition after 7 days by high-throughput screening assay; format: functional; settings: 168 h
How it was run: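 Wild-type H37Rv in 7H9 with glycerol, tyloxapol, ADN, in 96-well plates. Set up as the 384-well screen: OD580 0.01 start, compound in DMSO, 7 days at 37 °C, 20% O2, 5% CO2. OD580 read; MIC90 = 90% growth inhibition vs DMSO control.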

[2] = system: Mycobacterium tuberculosis; assay: Antibacterial activity against non-replicating form of wild type Mycobacterium tuberculosis H37Rv assessed as growth inhibition after 3 days by high-throughput screening assay; format: functional; settings: 72 h
[3] = system: Mycobacterium tuberculosis; assay: Bactericidal activity against wild type Mycobacterium tuberculosis H37Rv infected in IFN-gamma-stimulated primary human monocyte-derived macrophages assessed as reduction of log10CFU incubated for 7 days followed by compound washout measured after 3 weeks; format: functional
How it was run: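 Monocytes from healthy donors isolated by CD14 selection. Differentiated 2 weeks in 40% human plasma with 0.5 ng/mL GM-CSF and TNF-alpha, 10% O2. Then 5 ng/mL IFN-gamma overnight, infected with wild-type Mtb at MOI 0.1. Compound added at 24 h, 1% DMSO final, 7 days. Viability inspected visually; lysed in 0.55% Triton-X and plated on 7H11/OADC for CFU.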

[4] = Selectivity index, ratio of LD50 for human HepG2 cells to MIC90 for replicating form of Mycobacterium tuberculosis H37Rv; format: toxicity, cell-based; settings: read-out: Selectivity Index
How it was run: (§1)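 HepG2 in DMEM with 10% FBS, pyruvate, glutamine, HEPES and nonessential amino acids, seeded 3000 cells/well in 384-well plates. Compound for 2 days at 1% final DMSO. ATP read by CellTiter-Glo luminescence. LD50 = 50% drop in ATP signal vs DMSO. SI = LD50/MIC90 against replicating Mtb.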

[5] = Cytotoxicity against human HepG2 cells assessed as decrease in ATP signal after 2 days by CellTiter-Glo assay; format: cell-based; settings: read-out: LD50; how it was run: as §1
[6] = Genotoxicity in mouse lymphoma cells; format: toxicity, cell-based
[7] = system: Mycobacterium tuberculosis; assay: Antibacterial activity against replicating form of Mycobacterium tuberculosis MC2 6220 assessed as growth inhibition after 7 days by high-throughput screening assay; format: functional; settings: MC2 6220, 168 h
How it was run: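 Attenuated Mtb mc26220 ΔpanCDΔlysA in 7H9 with glycerol, tyloxapol, OADC, casein amino acids, 240 μg/mL L-lysine, 24 μg/mL pantothenate. Mid-log cells diluted to OD580 0.01 in 384-well plates, compound in DMSO, 7 days at 37 °C, 20% O2, 5% CO2. OD580 read; MIC90 = 90% growth inhibition vs DMSO.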

[8] = system: Mycobacterium tuberculosis; assay: Antibacterial activity against non-replicating form of Mycobacterium tuberculosis MC2 6220 assessed as growth inhibition after 3 days by high-throughput screening assay; format: functional; settings: MC2 6220, 72 h
How it was run: (§2)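 Log-phase mc26220 washed in PBS/tyloxapol, resuspended in Sauton's-based NR medium (butyrate, 0.5 mM NaNO2, pH 5.0) at OD580 0.1. Compound exposure 3 days at 37 °C, 1% O2, 5% CO2. Then R medium added (5-fold dilution), 7 days outgrowth at 20% O2. OD580 read; MIC90 = 90% inhibition vs DMSO.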

[9] = system: Mycobacterium tuberculosis; assay: Antibacterial activity against non-replicating form of Mycobacterium tuberculosis MC2 6220 assessed as growth inhibition after 7 days by high-throughput screening assay; format: functional; settings: MC2 6220, 168 h; how it was run: as §2
[10] = Selectivity index, ratio of LD50 for human HepG2 cells to MIC90 for replicating form of Mycobacterium tuberculosis mc'2 6220; format: toxicity, cell-based; settings: read-out: Selectivity Index; how it was run: as §1
[11] = system: Mycobacterium tuberculosis; assay: Antimycobacterial activity against replicating form of Mycobacterium tuberculosis infected in African green monkey Vero cells assessed as growth inhibition; format: functional
[12] = Cytotoxicity against African green monkey Vero cells; format: cell-based; settings: chlorocebus sabaeus, read-out: LD50 (the source's name)
[13] = Selectivity index, ratio of LD50 for African green monkey Vero cells to MIC for replicating form of Mycobacterium tuberculosis infected in African green monkey Vero cells; format: toxicity, cell-based; settings: read-out: Selectivity Index

Compound	CC50 at 48 h [5] [µg/mL]	MIC90 [7] [µg/mL]	MIC90 [8] [µg/mL]	selectivity ratio [10]	other results
CCCc1cc(=O)oc2c1c(OCCN1CCOCC1)cc1oc([N+](=O)[O-])cc12	10 (≈ 24.9 µM)				MIC90 [1]: 0.08 µg/mL (≈ 0.199 µM); MIC90 [2]: 0.2 µg/mL (≈ 0.497 µM); log10cfu [3]: 1; selectivity ratio [4]: 125; Activity [6]: Non-toxic
Cc1cc(=O)oc2c1c1c(c3oc([N+](=O)[O-])cc32)C=CC(C)(C)O1	1 (≈ 3.06 µM)				MIC90 [1]: 0.08 µg/mL (≈ 0.244 µM); MIC90 [2]: 0.2 µg/mL (≈ 0.611 µM); selectivity ratio [4]: 16
CCCc1cc(=O)oc2cc(OCC=C(C)C)c3c(c12)OC(C)(C)C=C3	> 18	> 18	> 18		MIC90 [9]: 2 µg/mL (≈ 5.64 µM)
CN1CCN(Cc2cc(=O)oc3c2c2c(c4oc([N+](=O)[O-])cc43)C=CC(C)(C)O2)CC1	3 (≈ 7.05 µM)				MIC90 [1]: 0.08 µg/mL (≈ 0.188 µM); MIC90 [2]: 0.3 µg/mL (≈ 0.705 µM); selectivity ratio [4]: 31
CCCc1cc(=O)oc2cc(OCCN3CCCCC3)c3c(c12)OC(C)(C)C=C3	> 20	> 20	> 20		MIC90 [9]: 7 µg/mL (≈ 17.6 µM)
CC1(C)CCc2c3c(c4oc(=O)c5c(c4c2O1)CCCC5)[C@H](O)[C@@H]([N+](=O)[O-])O3	25 (≈ 64.5 µM)	0.4 (≈ 1.03 µM)	0.8 (≈ 2.07 µM)	64	
CCCc1cc(=O)oc2cc(N3CCNCC3)c3c(c12)OC(C)(C)C=C3.O=C(O)C(F)(F)F	12	23	> 23	0.5	
Cc1c(F)c(=O)oc2c1c1c(c3oc([N+](=O)[O-])cc32)CCC(C)(C)O1	> 50	0.8 (≈ 2.3 µM)	2 (≈ 5.76 µM)	> 64	
Cc1c(F)c(=O)oc2c1c1c(c3oc([N+](=O)[O-])cc32)C=CC(C)(C)O1	> 50	< 0.1	0.2 (≈ 0.579 µM)	> 510	
CCCc1cc(=O)oc2c3c(cc(OCCN4CCOCC4)c12)O[C@H]([N+](=O)[O-])[C@H]3O	2 (≈ 4.76 µM)				MIC90 [1]: 0.08 µg/mL (≈ 0.19 µM); MIC90 [2]: 0.08 µg/mL (≈ 0.19 µM); selectivity ratio [4]: 20
O=c1oc2c3c(cc(OCCN4CCOCC4)c2c2c1CCCC2)O[C@H]([N+](=O)[O-])[C@H]3O (racemic)	0.4 (≈ 0.925 µM)	< 1	< 1	> 0.3	
CCCc1cc(=O)oc2c1c(OCCN1CCOCC1)cc1oc([N+](=O)[O-])c(COC(C)=O)c12	< 0.3	1 (≈ 2.11 µM)	3 (≈ 6.32 µM)	< 0.3	
Cc1c(F)c(=O)oc2c3c(c4c(c12)OC(C)(C)CC4)O[C@H]([N+](=O)[O-])[C@H]3O (relative stereo)	13 (≈ 35.6 µM)	< 0.1	< 0.1	> 128	
CCCc1cc(=O)oc2c1c(OCc1ccc(F)cc1)cc1oc([N+](=O)[O-])cc12	> 100				MIC90 [1]: 0.6 µg/mL (≈ 1.51 µM); MIC90 [2]: 3 µg/mL (≈ 7.55 µM); log10cfu [3]: 1; selectivity ratio [4]: > 160; Activity [6]: Non-toxic
CCc1c(F)c(=O)oc2c1c1c(c3oc([N+](=O)[O-])cc32)C=CC(C)(C)O1	> 25				MIC90 [1]: 0.6 µg/mL (≈ 1.67 µM); MIC90 [2]: 1 µg/mL (≈ 2.78 µM); selectivity ratio [4]: > 40
CCCc1cc(=O)oc2c1c(OCCN1CCOCC1)cc1oc([N+](=O)[O-])c(C(C)C)c12	22 (≈ 49.5 µM)	> 22	> 22	< 1	
O=[N+]([O-])c1cc2ccccc2o1	3 (≈ 18.4 µM)	0.2 (≈ 1.23 µM)	> 100	16	
CCCc1cc(=O)oc2c3c(c4c(c12)OC(C)(C)C=C4)O[C@H]([N+](=O)[O-])[C@H]3O (relative stereo)	3 (≈ 8.04 µM)	< 0.2	< 0.2	> 11	
CCCc1cc(=O)oc2cc(OCCN3CCCC3)c3c(c12)OC(C)(C)C=C3	19 (≈ 49.5 µM)	19 (≈ 49.5 µM)	> 19	1	
CCCc1cc(=O)oc2cc(N3CCN(C(=O)C(C)CC)CC3)c3c(c12)OC(C)(C)C=C3 (configuration not stated)	22 (≈ 50.2 µM)	> 22	> 22	< 1	
CCCc1cc(=O)oc2c1c(OC)cc1oc([N+](=O)[O-])cc12	0.3 (≈ 0.989 µM)	< 0.2	< 0.2	> 2	
CCCc1cc(=O)oc2cc(N(C)C)c3c(c12)OC(C)(C)C=C3	> 16	> 16	> 16		MIC90 [9]: 2 µg/mL (≈ 6.38 µM)
CCCc1cc(=O)oc2c3c(cc(OCCN4CCOCC4)c12)O[C@@H]([N+](=O)[O-])[C@@H]3O	0.8 (≈ 1.9 µM)				MIC90 [1]: 0.08 µg/mL (≈ 0.19 µM); MIC90 [2]: 0.08 µg/mL (≈ 0.19 µM); selectivity ratio [4]: 10
CC1(C)C=Cc2c(c3c(CN4CCSCC4)cc(=O)oc3c3cc([N+](=O)[O-])oc23)O1	1 (≈ 2.33 µM)	< 0.3	< 0.3	> 5	
CCCc1cc(=O)oc2c3c(c4c(c12)OC(C)(C)C=C4)O[C@H](C)[C@@H](C)[C@@H]3O [CALANOLIDE A]					MIC [11]: 3.1 µg/mL (≈ 8.37 µM); CC50 [12]: 7.6 µg/mL (≈ 20.5 µM); selectivity ratio [13]: 2.4
CCCc1cc(=O)oc2c3c(cc(OCCN4CCOCC4)c12)O[C@H]([N+](=O)[O-])[C@H]3C(C)C (racemic)	> 22	22 (≈ 49.3 µM)	> 22	> 1	
